Our source for the Activity values is ChEMBL document CHEMBL1795307, “Synthesis and anti-inflammatory activity of some novel 3-phenyl-N-[3-(4-phenylpiperazin-1yl)propyl]-1H-pyrazole-5-carboxamide derivatives” (2011).

Holding throughout (format): functional
Assay [1] relates to Rattus norvegicus. The assay can be described thus: Antiinflammatory activity against carrageenan-induced paw edema in rat at 100 mg/kg, po administered 1 hr before carrageenan challenge measured after 2 hrs relative to control. In a few lines:
(§1)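 Rats of either sex (130–180 g), fasted ≥16 h with water available, six per group. Compound given orally in 1% CMC solution 1 h before 0.1 mL of 1% carrageenan suspension injected into hind paw; controls received vehicle. Paw volume read by mercury-displacement plethysmometer before and 1, 2, 3, 4 h after carrageenan. Percent inhibition from mean paw-volume increase versus control.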
(In general: Carrageenan injected into the paw causes an acute inflammation.)

The test system of assay [2] is Rattus norvegicus. Description: Antiinflammatory activity against carrageenan-induced paw edema in rat at 100 mg/kg, po administered 1 hr before carrageenan challenge measured after 1 hr relative to control. Put shortly:
as §1

Assay [3] deals with Rattus norvegicus. The assay can be described thus: Antiinflammatory activity against carrageenan-induced paw edema in rat at 100 mg/kg, po administered 1 hr before carrageenan challenge measured after 4 hrs relative to control. Put shortly:
as §1

Assay [4] relates to Rattus norvegicus. The assay can be described thus: Antiinflammatory activity against carrageenan-induced paw edema in rat at 100 mg/kg, po administered 1 hr before carrageenan challenge measured after 3 hrs relative to control. Put shortly: as §1

In the case of `Cc1ccc(-c2cc(C(=O)NCCCN3CCN(c4ccccc4)CC3)[nH]n2)cc1`, the Activity was 55.5% with Rattus norvegicus [1], 60.5% in the assay with Rattus norvegicus [2], 63.3% with Rattus norvegicus [3] and 67.3% with Rattus norvegicus [4].
In the case of `O=C(NCCCN1CCN(c2ccccc2)CC1)c1cc(-c2ccc([N+](=O)[O-])cc2)n[nH]1`, the Activity in the assay with Rattus norvegicus [1] came to 75.6%; in the assay on Rattus norvegicus [2], 53.9%; in the assay with Rattus norvegicus [3] it was 72.2%; in the assay with Rattus norvegicus [4], 76%.
As to `Cc1cccc(-c2cc(C(=O)NCCCN3CCN(c4ccccc4)CC3)[nH]n2)c1`, the Activity worked out at 65.2% in the assay with Rattus norvegicus [1], 60.5% with Rattus norvegicus [2], 70% in the assay with Rattus norvegicus [3] and 70.6% in the assay with Rattus norvegicus [4].
The like results for `COc1ccc(-c2cc(C(=O)NCCCN3CCN(c4ccccc4)CC3)[nH]n2)cc1` were, in that order, 69.4%, 55.2%, 70% and 75%.
On to `O=C(NCCCN1CCN(c2ccccc2)CC1)c1cc(-c2ccccc2)n[nH]1`, for which the Activity with Rattus norvegicus [1] came to 55.5%; with Rattus norvegicus [2], 47.3%; in the assay with Rattus norvegicus [3], 58.8%; in the assay on Rattus norvegicus [4], 61.9%.
The matching figures for `O=C(NCCCN1CCN(c2ccccc2)CC1)c1cc(-c2cccc([N+](=O)[O-])c2)n[nH]1`: 75%, 67%, 75.5% and 78%.
Consider `COc1cccc(-c2cc(C(=O)NCCCN3CCN(c4ccccc4)CC3)[nH]n2)c1`, for which the Activity in the assay on Rattus norvegicus [1] is on record as 62.5%; with Rattus norvegicus [2] it was 52.6%; in the assay with Rattus norvegicus [3] it was 64.4%; in the assay with Rattus norvegicus [4] it was 65.2%.
For `CC(C)Cc1ccc(C(C)C(=O)O)cc1` (stereo unspecified) [IBUPROFEN], the Activity worked out at 42.1% in the assay with Rattus norvegicus [2], 63.3% with Rattus norvegicus [3] and 72.8% in the assay on Rattus norvegicus [4].
